{"source": "ChEMBL document CHEMBL4261629", "about": "(Bioorg Med Chem, 2018)", "key": {"PC-12 [1]": {"system": "PC-12", "test": "Neuroprotective activity against H2O2-induced toxicity in rat PC12 cells assessed as cell viability at 5 uM pretreated for 24 hrs followed by H2O2 challenge and measured after 12 hrs by MTT assay relative to control", "format": "functional", "details": "read-out: Activity", "outline": "(§1)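 Medium was replaced with fresh medium containing H2O2 (400 μM) or 6-OHDA (200 μM), and incubation continued 12 h. Viability was read by MTT assay. Mean ± SD, three independent experiments.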"}, "PC-12 [2]": {"system": "PC-12", "test": "Cytoprotective activity against H2O2-induced damage in rat PC12 cells assessed as decrease in ROS accumulation preincubated for 24 hrs followed by H2O2 challenge measured after 12 hrs by DCFH-DA dye-based inverted fluorescence microscopic analysis", "format": "functional, cell-based", "outline": "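PC12 cells were pretreated with compound (5 or 10 µM), then challenged with H2O2 and stained with DCFH-DA to show ROS. Fluorescence images were taken by inverted fluorescence microscopy.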"}, "[3]": {"test": "Antioxidant activity assessed as tert-butyl hydroperoxide radical scavenging at 10 uM up to 200 mins", "format": "functional", "outline": "(§2)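 Kinetic peroxide scavenging by GSH at 25 °C in 100 mM phosphate buffer, pH 7.5. Final conditions: EDTA 1 mM, GSH 0.25 mM, NADPH 0.50 mM, glutathione reductase 1.3 unit·mL-1, peroxide 0.20 mM (H2O2, t-BuOOH or Cum-OOH), catalyst 10 μM. Scavenging was followed over time, and maximal scavenging was derived. Mean ± SE, three independent experiments.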"}, "[4]": {"test": "Antioxidant activity assessed as H2O2 radical scavenging at 10 uM up to 200 mins", "format": "functional", "outline": "as §2"}, "[5]": {"test": "Antioxidant activity assessed as cumene hydroperoxide radical scavenging at 10 uM up to 200 mins", "format": "functional", "outline": "as §2"}, "PC-12 [6]": {"system": "PC-12", "test": "Cytotoxicity against rat PC12 cells at 20 uM after 24 hrs by MTT assay", "format": "cell-based", "details": "pc-12, 24 h"}, "PC-12 [7]": {"system": "PC-12", "test": "Antioxidant activity against H2O2-induced oxidative stress in rat PC12 cells assessed as decrease in ROS accumulation preincubated for 24 hrs followed by H2O2 challenge and measured after 12 hrs coincubated with tubastatin A by DCFH-DA dye-based fluorescence analysis", "format": "functional, cell-based", "outline": "(§3)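 Intracellular ROS was detected by DCFH-DA staining, which esterases deacetylate and ROS oxidise to fluorescent dichlorofluorescein. Fluorescence was quantified on a microplate reader.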"}, "PC-12 [8]": {"system": "PC-12", "test": "Antioxidant activity against H2O2-induced oxidative stress in rat PC12 cells assessed as decrease in ROS accumulation at 5 uM preincubated for 24 hrs followed by H2O2 challenge and measured after 12 hrs by DCFH-DA dye-based fluorescence analysis", "format": "functional, cell-based", "outline": "as §3"}, "PC-12 [9]": {"system": "PC-12", "test": "Neuroprotective activity against 6-OHDA-induced toxicity in rat PC12 cells assessed as increase in cell viability at 5 uM pretreated for 24 hrs followed by 6-OHDA challenge and measured after 12 hrs by MTT assay", "format": "functional, cell-based", "outline": "as §1"}, "PC-12 [10]": {"system": "PC-12", "test": "Cytoprotective activity against H2O2-induced damage in rat PC12 cells assessed as decrease in ROS accumulation preincubated for 24 hrs followed by H2O2 challenge measured after 12 hrs by DCFH-DA dye-based fluorescence analysis", "format": "functional, cell-based", "outline": "as §3"}, "Histone deacetylase 3": {"molecular_target": "Histone deacetylase 3 (Homo sapiens, UniProt O15379)", "sequence (O15379 whole entry)": "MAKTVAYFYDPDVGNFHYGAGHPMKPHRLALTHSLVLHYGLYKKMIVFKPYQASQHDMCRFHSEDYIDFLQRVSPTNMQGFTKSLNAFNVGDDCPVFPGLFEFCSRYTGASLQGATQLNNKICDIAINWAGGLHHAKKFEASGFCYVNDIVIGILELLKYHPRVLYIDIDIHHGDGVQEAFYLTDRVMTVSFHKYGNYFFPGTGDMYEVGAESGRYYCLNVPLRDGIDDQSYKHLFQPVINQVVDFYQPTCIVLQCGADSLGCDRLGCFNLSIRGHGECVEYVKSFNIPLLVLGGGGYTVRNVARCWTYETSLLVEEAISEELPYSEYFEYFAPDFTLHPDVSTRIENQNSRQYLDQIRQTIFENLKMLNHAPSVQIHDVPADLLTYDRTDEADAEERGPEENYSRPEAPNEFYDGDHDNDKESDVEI", "test": "Inhibition of recombinant human HDAC3 using fluorogenic HDAC substrate after 30 mins by fluorescence analysis"}, "[11]": {"molecular_target": "T1, Histone deacetylase 6 (Rattus norvegicus) (UniProt Q99P97)", "T1 sequence (whole entry)": "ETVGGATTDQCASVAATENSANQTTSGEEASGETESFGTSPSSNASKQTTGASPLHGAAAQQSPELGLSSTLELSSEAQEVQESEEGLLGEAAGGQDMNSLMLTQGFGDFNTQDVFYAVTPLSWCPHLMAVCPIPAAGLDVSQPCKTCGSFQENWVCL", "test": "Inhibition of HDAC6 in rat PC12 cells assessed as increase in acetylated alpha-tubulin expression after 24 hrs by Western blot analysis", "format": "cell-based", "outline": "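Cellular HDAC6 inhibition: PC12 cells were incubated with compound at 0.01, 0.1, 1 and 10 μM. Acetylated α-tubulin and total α-tubulin were detected by Western blot, and their ratio was assessed.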"}, "PC-12 [12]": {"system": "PC-12", "test": "Neuroprotective activity against 6-OHDA-induced toxicity in rat PC12 cells assessed as increase in cell viability at 10 uM pretreated for 24 hrs followed by 6-OHDA challenge and measured after 12 hrs by MTT assay", "format": "functional, cell-based", "outline": "as §1"}, "[13]": {"molecular_target": "T2, Protein deacetylase HDAC6 (Homo sapiens, UniProt Q9UBN7)", "T2 sequence (Q9UBN7 whole entry)": "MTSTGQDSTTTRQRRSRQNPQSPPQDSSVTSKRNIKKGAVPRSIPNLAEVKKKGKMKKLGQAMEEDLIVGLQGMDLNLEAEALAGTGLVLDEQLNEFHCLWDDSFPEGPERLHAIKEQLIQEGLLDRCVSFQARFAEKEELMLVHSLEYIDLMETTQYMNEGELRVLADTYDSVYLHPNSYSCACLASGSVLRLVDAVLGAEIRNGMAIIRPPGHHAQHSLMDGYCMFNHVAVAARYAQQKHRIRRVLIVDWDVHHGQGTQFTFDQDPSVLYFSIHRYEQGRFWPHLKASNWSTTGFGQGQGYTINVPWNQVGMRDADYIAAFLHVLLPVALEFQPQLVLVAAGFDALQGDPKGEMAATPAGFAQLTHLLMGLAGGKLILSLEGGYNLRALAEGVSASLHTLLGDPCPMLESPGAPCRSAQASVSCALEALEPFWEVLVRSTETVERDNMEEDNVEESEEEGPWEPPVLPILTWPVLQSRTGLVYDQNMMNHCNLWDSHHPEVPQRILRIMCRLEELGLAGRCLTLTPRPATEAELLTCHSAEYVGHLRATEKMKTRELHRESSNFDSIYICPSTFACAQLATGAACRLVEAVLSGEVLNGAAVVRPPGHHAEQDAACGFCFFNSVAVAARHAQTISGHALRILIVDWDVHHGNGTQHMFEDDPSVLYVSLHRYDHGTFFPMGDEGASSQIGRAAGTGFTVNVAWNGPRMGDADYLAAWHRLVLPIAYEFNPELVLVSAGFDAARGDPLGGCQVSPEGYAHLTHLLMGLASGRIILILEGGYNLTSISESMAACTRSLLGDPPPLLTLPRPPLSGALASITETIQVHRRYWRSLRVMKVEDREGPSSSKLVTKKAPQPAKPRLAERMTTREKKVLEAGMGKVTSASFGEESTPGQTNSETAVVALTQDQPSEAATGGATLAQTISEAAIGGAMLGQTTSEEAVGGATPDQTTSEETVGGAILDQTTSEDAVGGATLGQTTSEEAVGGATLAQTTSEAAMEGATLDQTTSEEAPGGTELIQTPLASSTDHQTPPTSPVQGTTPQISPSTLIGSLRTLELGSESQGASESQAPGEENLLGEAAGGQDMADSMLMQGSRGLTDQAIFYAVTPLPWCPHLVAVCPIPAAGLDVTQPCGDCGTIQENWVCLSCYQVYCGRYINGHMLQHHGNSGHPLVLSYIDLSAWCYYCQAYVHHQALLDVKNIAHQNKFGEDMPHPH", "test": "Inhibition of recombinant human HDAC6 using fluorogenic HDAC substrate preincubated for 15 mins followed by substrate addition and measured after 30 mins by fluorescence analysis"}, "[14]": {"test": "Antioxidant activity assessed as tert-butyl hydroperoxide radical scavenging at 10 uM measured within 180 mins", "format": "functional", "outline": "as §2"}, "PC-12 [15]": {"system": "PC-12", "test": "Neuroprotective activity against H2O2-induced toxicity in rat PC12 cells assessed as cell viability at 10 uM pretreated for 24 hrs followed by H2O2 challenge and measured after 12 hrs by MTT assay relative to control", "format": "functional, cell-based", "outline": "as §1"}, "[16]": {"test": "Antioxidant activity assessed as H2O2 radical scavenging at 10 uM measured within 180 mins", "format": "functional", "outline": "as §2"}, "[17]": {"test": "Antioxidant activity assessed as cumene hydroperoxide radical scavenging at 10 uM measured within 180 mins", "format": "functional", "outline": "as §2"}}, "note": "Active and inactive are the calls of the source. The rule behind the calls is not given here.", "data": [{"smiles": "O=C(NO)c1ccc(Cn2[se]c3ccccc3c2=O)cc1", "values": [{"measurement": "viability at 5 µM", "setting": "PC-12 [1]", "value": 90, "unit": "%"}, {"measurement": "Activity", "setting": "PC-12 [2]", "value": "Active"}, {"measurement": "Activity", "setting": "[3]", "value": 78, "unit": "%"}, {"measurement": "Activity", "setting": "[4]", "value": 62, "unit": "%"}, {"measurement": "Activity", "setting": "[5]", "value": 37, "unit": "%"}, {"measurement": "Activity", "setting": "PC-12 [6]", "value": "Non-Toxic"}, {"measurement": "Activity", "setting": "PC-12 [7]", "value": "Dose-dependent effect"}, {"measurement": "Activity", "setting": "PC-12 [8]", "value": "Active"}, {"measurement": "Activity", "setting": "PC-12 [9]", "value": "Active"}, {"measurement": "Activity", "setting": "PC-12 [10]", "value": "Active"}, {"measurement": "IC50", "setting": "Histone deacetylase 3", "value": 1300, "unit": "nM"}, {"measurement": "inhibition", "setting": "[11]", "value": "Dose-dependent effect"}, {"measurement": "Activity", "setting": "PC-12 [12]", "value": "Active"}, {"measurement": "IC50", "setting": "[13]", "value": 37, "unit": "nM"}]}, {"smiles": "O=C(CCCCCn1[se]c2ccccc2c1=O)NO", "values": [{"measurement": "IC50", "setting": "[13]", "value": 181, "unit": "nM"}]}, {"smiles": "O=C(NO)c1ccc(-n2[se]c3ccccc3c2=O)cc1", "values": [{"measurement": "IC50", "setting": "[13]", "value": 1970, "unit": "nM"}]}, {"smiles": "O=C(CCCCCCOc1ccc(-n2[se]c3ccccc3c2=O)cc1)NO", "values": [{"measurement": "IC50", "setting": "[13]", "value": 181, "unit": "nM"}]}, {"smiles": "O=C(CCCCn1[se]c2ccccc2c1=O)NO", "values": [{"measurement": "IC50", "setting": "[13]", "value": 356, "unit": "nM"}]}, {"smiles": "O=C(/C=C/c1ccc(-n2[se]c3ccccc3c2=O)cc1)NO", "values": [{"measurement": "IC50", "setting": "[13]", "value": 679, "unit": "nM"}]}, {"smiles": "O=C(NO)c1ccc(Cn2[se]c3ccc(O)cc3c2=O)cc1", "values": [{"measurement": "Activity", "setting": "[14]", "value": "Active"}, {"measurement": "Activity", "setting": "PC-12 [6]", "value": "Non-Toxic"}, {"measurement": "Activity", "setting": "PC-12 [9]", "value": "Active"}, {"measurement": "Activity", "setting": "PC-12 [15]", "value": "Active"}, {"measurement": "Activity", "setting": "[16]", "value": "Active"}, {"measurement": "Activity", "setting": "PC-12 [12]", "value": "Active"}, {"measurement": "Activity", "setting": "[17]", "value": "Active"}, {"measurement": "IC50", "setting": "[13]", "value": 188, "unit": "nM"}]}, {"smiles": "O=C(CCCCCOc1ccc(-n2[se]c3ccccc3c2=O)cc1)NO", "values": [{"measurement": "IC50", "setting": "[13]", "value": 508, "unit": "nM"}]}, {"smiles": "O=C(NO)c1cnc(N2CCC(Cn3[se]c4ccccc4c3=O)CC2)nc1", "values": [{"measurement": "IC50", "setting": "[13]", "value": 444, "unit": "nM"}]}]}
